# ChEMBL document CHEMBL3808334, “Synthesis and in vitro evaluation of novel triazine analogues as anticancer agents and their interaction studies with bovine serum albumin” (Eur J Med Chem, 2016)
# Columns and labels:
# [1] = Growth inhibition of human COLO205 cells incubated for 48 hrs by sulforhodamine B assay; format: functional; conditions: COLO 205, 48 h
# Method in brief: (§1)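 Cells seeded at 5,000–40,000/well according to doubling time and preincubated 24 h at 37 °C, 5% CO2. Time-zero plates were TCA-fixed. DMSO concentrate was diluted in medium with 50 µg/ml gentamicin to give five concentrations (10-fold or ½ log steps), then exposed 48 h. Cells were TCA-fixed, stained with 0.4% SRB and read at 515 nm. Percent growth was taken against time-zero and control; GI50, TGI and LC50 derived.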
# [2] = tested on: MCF7; assay: Growth inhibition of human MCF7 cells assessed as cell growth at 10 uM incubated for 48 hrs by sulforhodamine B assay; format: functional; conditions: MCF7, 48 h, read-out: Activity
# [3] = Growth inhibition of human OVCAR5 cells incubated for 48 hrs by sulforhodamine B assay; format: functional; conditions: OVCAR-5, 48 h
# Method in brief: (§2)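 Cells were plated at 5,000–40,000 per well according to doubling time and preincubated 24 h at 37 °C in 5% CO2; time-zero plates were then TCA-fixed. Five concentrations (10-fold or ½-log dilutions, DMSO stock) were incubated 48 h. Cells were TCA-fixed, stained with 0.4% SRB and read at 515 nm. GI50 was taken where [(Ti−Tz)/(C−Tz)]×100 = 50.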
# [4] = Growth inhibition of human LOXIMVI cells assessed as cell growth at 10^-8 M incubated for 48 hrs by sulforhodamine B assay; format: functional; conditions: LOX IMVI, read-out: Activity
# [5] = Growth inhibition of human TK10 cells assessed as cell growth at 10^-6 M incubated for 48 hrs by sulforhodamine B assay; format: functional; conditions: TK-10, 48 h, read-out: Activity
# [6] = biological target: Albumin (Bos taurus, UniProt P02769); assay: Binding affinity to bovine serum albumin assessed as isoemissive point up to 20 uM by fluorescence spectroscopic analysis relative to control; format: ADME; conditions: cattle, isolated protein
# Method in brief: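 Fluorescence titration of 10 µM BSA in 0.1 M phosphate buffer pH 7.4 with compound at 0–20 µM, diluted from DMSO stocks. Excitation 280 nm, slit 10 nm, 1 cm quartz cell, 300 K. Changes in the 350 nm Trp emission, new bands near 370–373 nm and isoemissive points are read against BSA alone.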
# [7] = tested on: SN12C; assay: Growth inhibition of human SN12C cells assessed as cell growth at 10 uM incubated for 48 hrs by sulforhodamine B assay; format: functional; conditions: read-out: Activity
# [8] = tested on: SN12C; assay: Growth inhibition of human SN12C cells incubated for 48 hrs by sulforhodamine B assay; format: functional; method in brief: as §2
# [9] = tested on: ACHN; assay: Growth inhibition of human ACHN cells assessed as cell growth at 10^-8 M incubated for 48 hrs by sulforhodamine B assay; format: functional; conditions: read-out: Activity
# Method in brief: (§3)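 Five-dose assay: five concentrations from 10-fold or ½-log serial dilutions. Cells are plated at 5,000–40,000 per well according to doubling time, grown 24 h, then exposed 48 h at 37 °C, 5% CO₂. Fixed with cold 50% TCA (final addition) for 60 min at 4 °C and stained with 0.4% SRB in 1% acetic acid. Bound dye is solubilized in 10 mM Tris base and read at 515 nm. GI₅₀ is where [(Ti−Tz)/(C−Tz)]×100 = 50, with a time-zero plate as Tz.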
# [10] = Growth inhibition of human SKOV3 cells assessed as cell growth at 10^-8 M incubated for 48 hrs by sulforhodamine B assay; format: functional; conditions: SK-OV-3, 48 h, read-out: Activity
# [11] = tested on: NCI/ADR-RES; assay: Growth inhibition of human NCI/ADR-RES cells assessed as cell growth at 10^-6 M incubated for 48 hrs by sulforhodamine B assay; format: functional; conditions: read-out: Activity
# [12] = Growth inhibition of human UACC62 cells assessed as cell growth at 10^-6 M incubated for 48 hrs by sulforhodamine B assay; format: functional; conditions: UACC-62, 48 h, read-out: Activity
# [13] = Growth inhibition of human UACC62 cells assessed as cell growth at 10^-7 M incubated for 48 hrs by sulforhodamine B assay; format: functional; conditions: UACC-62, 48 h, read-out: Activity
# [14] = tested on: U-251; assay: Growth inhibition of human U251 cells assessed as cell growth at 10^-5 M incubated for 48 hrs by sulforhodamine B assay; format: functional; conditions: U-251, 48 h, read-out: Activity
# [15] = Growth inhibition of human HCT15 cells assessed as cell growth at 10^-4 M incubated for 48 hrs by sulforhodamine B assay; format: functional; conditions: HCT-15, 48 h, read-out: Activity; method in brief: as §1
# [16] = Growth inhibition of human HCC2998 cells assessed as cell growth at 10^-4 M incubated for 48 hrs by sulforhodamine B assay; format: functional; conditions: HCC 2998, 48 h, read-out: Activity
# [17] = Growth inhibition of human CNS cancer cells incubated for 48 hrs by sulforhodamine B assay; format: functional; conditions: Cancer cell lines; for CC50: read-out: LC50 (the source's name); method in brief: as §3
# [18] = tested on: MDA-MB-435; assay: Growth inhibition of human MDA-MB-435 cells assessed as cell growth at 10^-5 M incubated for 48 hrs by sulforhodamine B assay; format: functional; conditions: MDA-MB-435, 48 h, read-out: Activity
# [19] = Growth inhibition of human SNB75 cells assessed as cell growth at 10^-4 M incubated for 48 hrs by sulforhodamine B assay; format: functional; conditions: SNB-75, 48 h, read-out: Activity
# [20] = Growth inhibition of human RPMI8226 cells assessed as cell growth at 10^-4 M incubated for 48 hrs by sulforhodamine B assay; format: functional; conditions: RPMI-8226, 48 h, read-out: Activity
# [21] = tested on: T47D; assay: Growth inhibition of human T47D cells assessed as cell growth at 10^-4 M incubated for 48 hrs by sulforhodamine B assay; format: functional; conditions: read-out: Activity
# [22] = Growth inhibition of human BT549 cells assessed as cell growth at 10^-6 M incubated for 48 hrs by sulforhodamine B assay; format: functional; conditions: BT-549, 48 h, read-out: Activity; method in brief: as §3
# [23] = Growth inhibition of human TK10 cells assessed as cell growth at 10^-7 M incubated for 48 hrs by sulforhodamine B assay; format: functional; conditions: TK-10, 48 h, read-out: Activity
# [24] = Growth inhibition of human SF268 cells assessed as cell growth at 10^-8 M incubated for 48 hrs by sulforhodamine B assay; format: functional; conditions: SF-268, 48 h, read-out: Activity
# [25] = Growth inhibition of human HOP92 cells assessed as cell growth at 10^-7 M incubated for 48 hrs by sulforhodamine B assay; format: functional; conditions: HOP-92, 48 h, read-out: Activity
# [26] = Growth inhibition of human SF295 cells incubated for 48 hrs by sulforhodamine B assay; format: functional; conditions: SF-295, 48 h; method in brief: as §2
# [27] = read-out: LC50 (the source's name)
# [28] = read-out: pLC50 (the source's name) (converted)
# Albumin, sequence (P02769 whole entry): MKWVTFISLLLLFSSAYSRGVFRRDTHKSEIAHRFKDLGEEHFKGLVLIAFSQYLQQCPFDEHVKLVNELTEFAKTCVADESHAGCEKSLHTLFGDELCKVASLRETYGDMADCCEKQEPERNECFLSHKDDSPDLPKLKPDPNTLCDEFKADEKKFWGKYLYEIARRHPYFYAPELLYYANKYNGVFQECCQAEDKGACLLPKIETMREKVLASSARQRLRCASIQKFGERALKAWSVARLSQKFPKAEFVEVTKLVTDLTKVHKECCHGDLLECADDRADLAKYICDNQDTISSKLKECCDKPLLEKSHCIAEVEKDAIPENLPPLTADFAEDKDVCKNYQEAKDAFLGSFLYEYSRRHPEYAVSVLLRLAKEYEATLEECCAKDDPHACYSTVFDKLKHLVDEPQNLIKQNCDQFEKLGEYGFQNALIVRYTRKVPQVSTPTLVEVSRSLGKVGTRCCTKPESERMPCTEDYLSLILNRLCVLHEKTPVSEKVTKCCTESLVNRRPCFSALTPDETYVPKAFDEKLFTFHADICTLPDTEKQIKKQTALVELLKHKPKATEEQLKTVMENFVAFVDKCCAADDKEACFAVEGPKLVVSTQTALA
smiles,measurement,setting,value
Clc1ccc(-c2nc(Nc3ccc(-c4nc5ccccc5[nH]4)cc3)nc(N3CCOCC3)n2)cc1,GI50,[1]; read-out: GI50,305 nM
same,TGI,[1]; read-out: TGI,1070 nM
same,GI50,[1]; read-out: pGI50 (converted),302 nM
same,TGI,[1]; read-out: pTGI (converted),1070 nM
same,growth at 10 µM,[2],-73.8%
same,GI50,[3]; read-out: GI50,505 nM
same,TGI,[3]; read-out: TGI,1940 nM
same,GI50,[3]; read-out: pGI50 (converted),501 nM
same,TGI,[3]; read-out: pTGI (converted),1950 nM
same,growth at 0.01 µM,[4],97%
same,growth at 1 µM,[5],110%
same,Activity,[6],349 nm
same,growth at 10 µM,[7],-79.5%
same,GI50,[8]; read-out: GI50,851 nM
same,TGI,[8]; read-out: TGI,2390 nM
same,GI50,[8]; read-out: pGI50 (converted),851 nM
same,TGI,[8]; read-out: pTGI (converted),2400 nM
same,growth at 0.01 µM,[9],95%
same,growth at 0.01 µM,[10],101%
same,growth at 1 µM,[11],37%
same,growth at 1 µM,[12],-53%
same,growth at 0.1 µM,[13],93%
same,growth at 10 µM,[14],-92%
same,growth at 100 µM,[15],-10%
same,growth at 100 µM,[16],2%
same,GI50,[17],770 nM
same,TGI,[17],1920 nM
same,CC50,[17],> 100000 nM
same,growth at 10 µM,[18],-98%
same,growth at 100 µM,[19],-26%
same,growth at 100 µM,[20],-27%
same,growth at 100 µM,[21],-32%
same,growth at 1 µM,[22],86%
same,growth at 0.1 µM,[23],92%
same,growth at 0.01 µM,[24],98%
same,growth at 0.1 µM,[25],89%
same,GI50,[26]; read-out: GI50,1470 nM
same,TGI,[26]; read-out: TGI,2990 nM
same,GI50,[26]; read-out: pGI50 (converted),1480 nM
same,TGI,[26]; read-out: pTGI (converted),3020 nM
c1ccc2[nH]c(-c3ccc(Nc4nc(N5CCCCC5)nc(N5CCOCC5)n4)cc3)nc2c1,GI50,[1]; read-out: GI50,1860 nM
same,LC50,[1]; read-out: LC50,8270 nM
same,TGI,[1]; read-out: TGI,3920 nM
same,GI50,[1]; read-out: pGI50 (converted),1860 nM
same,LC50,[1]; read-out: pLC50 (converted),8320 nM
same,TGI,[1]; read-out: pTGI (converted),3890 nM
same,growth at 10 µM,[2],3.49%
same,GI50,[3]; read-out: GI50,4060 nM
same,CC50,[3]; [27],> 100000 nM
same,TGI,[3]; read-out: TGI,29300 nM
same,GI50,[3]; read-out: pGI50 (converted),4070 nM
same,CC50,[3]; [28],> 100000 nM
same,TGI,[3]; read-out: pTGI (converted),29500 nM
same,growth at 0.01 µM,[4],96%
same,growth at 1 µM,[5],105%
same,Activity,[6],350 nm
same,growth at 10 µM,[7],52.4%
same,LC50 (50% lethal concentration),[8],> 100000 nM
same,GI50,[8]; read-out: GI50,5400 nM
same,TGI,[8]; read-out: TGI,53200 nM
same,GI50,[8]; read-out: pGI50 (converted),5370 nM
same,CC50,[8]; [28],> 100000 nM
same,TGI,[8]; read-out: pTGI (converted),53700 nM
same,growth at 0.01 µM,[9],101%
same,growth at 0.01 µM,[10],97%
same,growth at 1 µM,[11],95%
same,growth at 1 µM,[12],92%
same,growth at 0.1 µM,[13],96%
same,growth at 100 µM,[15],-22%
same,GI50,[17],2540 nM
same,TGI,[17],23200 nM
same,CC50,[17],46600 nM
same,growth at 10 µM,[18],-48%
same,growth at 100 µM,[19],-33%
same,growth at 100 µM,[20],-24%
same,growth at 100 µM,[21],-43%
same,growth at 1 µM,[22],89%
same,growth at 0.1 µM,[23],93%
same,growth at 0.01 µM,[24],96%
same,growth at 0.1 µM,[25],93%
same,GI50,[26]; read-out: GI50,1850 nM
same,CC50,[26]; [27],34600 nM
same,TGI,[26]; read-out: TGI,4600 nM
same,GI50,[26]; read-out: pGI50 (converted),1860 nM
same,CC50,[26]; [28],34700 nM
same,TGI,[26]; read-out: pTGI (converted),4570 nM
